APP 5'UTR act – APP 5'UTR luciferase reporter activation | SH-SY5Y APP 5'UTR luciferase reporter, luminescence; zero percent = DMSO vehicle wells | activation, % at 2 µM | 190,000 tested, 1% active | AID 1276;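 active means activation above a set limit, based on mean plus 3 SD of controls, cut at about 140% in these data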
STAT3 act-1 – activators of IL-6 induced STAT3 signaling | activation (% of control), % at 5.6 µM | U3A cells, IL-6 STAT3-luciferase reporter, luminescence; 100% = signal with IL-6 EC80 alone | 190,000 tested, 0.91% active;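 active means activation above the screen-wide mean of compound activation plus 3 SD, cut at about 130% in these data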
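Test system: STAT3-luciferase reporter U3A cells; Detection: reporter luminescence signal; Times: 1 h compound pre-exposure, 6 h IL-6 stimulation, 37 °C; Benchmarks: IL-6-only high control; Also added: IL-6 stimulus at 33 ng/mL final.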
NF-kB neuron act – raises NF-kB expression in human neuronal cells | NF-kB reporter expression; hits give high values | fold change at 12.5 µM | 190,000 tested, 1.6% active | AID 1239; in the data active means fold change above about 3.3
STAT1 inh – STAT1 signaling inhibition | NIH 3T3 STAT1-luciferase reporter, IFN-gamma, luminescence | inhibition, % at 5.5 µM | 200,000 tested, 0.35% active | AID 920;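 active means inhibition above a set limit, the mean inhibition across all tested compounds plus 3 SD, cut at about 34% in these data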
STAT3 inh – STAT3 signaling inhibition | inhibition, % at 5.5 µM | 190,000 tested, 0.89% active | U3A cells, IL-6 STAT3-luciferase reporter, luminescence; host cell line lacks STAT1 | AID 862;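 active means inhibition above the mean inhibition across all screened compounds plus 3 SD, cut at about 44% in these data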
STAT1 act-1 – STAT1 signaling activation | NIH 3T3 STAT1-luciferase reporter, IFN-gamma, luminescence; 100% = IFN-gamma alone, no compound | activation (% of control), % at 5.5 µM | 200,000 tested, 2.6% active;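 active means activation above the screen-wide mean activation plus 3 SD, cut at about 130% in these data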
STAT3 act-2 – STAT3 activation, confirmation assay | shares compounds with STAT3 act-1 | U3A STAT3-luciferase reporter, IL-6 potentiation, luminescence; U3A cells lack STAT1; 100 means same as IL-6 alone | potentiation (% of control), % at 5.7 µM | 1,200 tested, 64% active;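 active means percent activation of the STAT3 luciferase reporter above a set limit taken from the earlier primary screen, cut at about 130% in these data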
NFkB act STAT3ct – NF-kappaB activation in STAT3 activator counter-screen | shares compounds with STAT3 act-1 | human cells, NF-kappaB reporter activation | activation (% of control), % at 5.7 µM | 1,200 tested, 11% active | AID 1309; in the data active means activation above about 120%;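 further: reporter induced by TNF-alpha stimulation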
STAT1 act-2 – activates STAT1, counter-screen to STAT3 activators. NIH 3T3 STAT1-luciferase reporter, IFN-gamma, luminescence. AID 1318. shares compounds with STAT3 act-1. 1,200 tested, 13% active. activation (% of control), % at 5.7 µM;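 active means activation above the solvent-only control well mean plus 3 SD, set per screening run, cut at about 120% in these data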
Numbers stand for hits. Shown are actives, neighbours in structure and some others; about 4.9% of the full set was active somewhere.

How did CCC(=O)N=c1sc2cc(F)cc(F)c2n1C do in these assays?
APP 5'UTR act: inactive; STAT3 act-1: 140; STAT1 inh: inactive; STAT3 inh: inactive; STAT1 act-1: inactive; STAT3 act-2: inactive; NFkB act STAT3ct: inactive; STAT1 act-2: 139

Results for CN(C)c1ccc(P(=O)(Nc2ccc([N+](=O)[O-])cc2)N2CCOCC2)c(NC(=O)c2cccs2)c1 (centres undefined) ?
APP 5'UTR act: inactive; STAT3 act-1: 140; NF-kB neuron act: inactive; STAT1 inh: inactive; STAT3 inh: inactive; STAT1 act-1: inactive; STAT3 act-2: 149; NFkB act STAT3ct: inactive; STAT1 act-2: inactive

Results for CC(=O)c1cccc(NS(=O)(=O)c2ccc(N/C=C/C(=O)c3ccc(F)cc3)cc2)c1 ?
APP 5'UTR act: inactive; STAT3 act-1: inactive; NF-kB neuron act: inactive; STAT1 inh: inactive; STAT3 inh: inactive; STAT1 act-1: inactive

What do the screens show for `CC1=NN(c2ccccc2)C(=O)/C1=C/c1ccc[nH]1`?
APP 5'UTR act: inactive; STAT3 act-1: 150; NF-kB neuron act: inactive; STAT1 inh: inactive; STAT3 inh: inactive; STAT1 act-1: inactive; STAT3 act-2: 160; NFkB act STAT3ct: inactive; STAT1 act-2: inactive

What do the screens show for `COc1ccc2c(c1OC)C(=O)N1c3cccc(Cl)c3C(=O)OC21` (centres undefined)?
APP 5'UTR act: inactive; STAT3 act-1: inactive; NF-kB neuron act: inactive; STAT1 inh: inactive; STAT3 inh: inactive; STAT1 act-1: inactive

What do the screens show for `CCN(C(=S)Nc1ccc(Oc2ccccc2)cc1)c1ccccc1`?
APP 5'UTR act: inactive; STAT3 act-1: inactive; NF-kB neuron act: inactive; STAT1 inh: inactive; STAT3 inh: inactive; STAT1 act-1: inactive

How did O=C(CSc1ncn[nH]1)Nc1ccc(OCc2ccccc2)cc1 do in these assays?
APP 5'UTR act: inactive; STAT3 act-1: inactive; NF-kB neuron act: inactive; STAT1 inh: inactive; STAT3 inh: inactive; STAT1 act-1: inactive

How did CCOC(=O)c1c(-c2ccc(C)o2)csc1NC(=O)COC(=O)c1ccc(NC(N)=O)cc1 do in these assays?
APP 5'UTR act: inactive; STAT3 act-1: inactive; NF-kB neuron act: inactive; STAT1 inh: inactive; STAT3 inh: inactive; STAT1 act-1: inactive

Results for Cc1cc(SCC(=O)c2cc3ccccc3o2)nc2ccccc12 ?
APP 5'UTR act: inactive; STAT3 act-1: 146; NF-kB neuron act: inactive; STAT1 inh: inactive; STAT3 inh: inactive; STAT1 act-1: inactive; STAT3 act-2: 150; NFkB act STAT3ct: inactive; STAT1 act-2: inactive

Results for COC(=O)c1sccc1NC(=O)c1cc(C)on1 ?
APP 5'UTR act: inactive; STAT3 act-1: 151; NF-kB neuron act: inactive; STAT1 inh: inactive; STAT3 inh: inactive; STAT1 act-1: inactive; STAT3 act-2: 135; NFkB act STAT3ct: inactive; STAT1 act-2: inactive

How did Cc1ccc(NC(=O)c2sc(Cl)nc2-c2ccccc2)cc1C do in these assays?
APP 5'UTR act: inactive; STAT3 act-1: inactive; NF-kB neuron act: inactive; STAT1 inh: inactive; STAT3 inh: inactive; STAT1 act-1: inactive

Results for COCCCNC(=O)c1cc2c(-c3ccc(Cl)cc3)nn(C)c2s1 ?
APP 5'UTR act: inactive; STAT3 act-1: 151.0; NF-kB neuron act: inactive; STAT1 inh: inactive; STAT3 inh: inactive; STAT1 act-1: inactive; STAT3 act-2: 143.2; NFkB act STAT3ct: inactive; STAT1 act-2: inactive

What do the screens show for `Cc1ccc(CN2CCN(Cc3cccn3-c3nccs3)CC2CCO)cc1` (centres undefined)?
APP 5'UTR act: inactive; STAT3 act-1: inactive; NF-kB neuron act: inactive; STAT1 inh: inactive; STAT3 inh: inactive; STAT1 act-1: inactive

What do the screens show for `CN(C)c1ccc(P(=O)(Nc2ccccc2)N2CCOCC2)c(NC(=O)c2cccs2)c1` (centres undefined)?
APP 5'UTR act: inactive; STAT3 act-1: 136; NF-kB neuron act: inactive; STAT1 inh: inactive; STAT3 inh: inactive; STAT1 act-1: inactive; STAT3 act-2: 140; NFkB act STAT3ct: inactive; STAT1 act-2: inactive

How did CCOC(=O)C1(Cc2ccc(OC)cc2)CCN(C(=O)c2cc3ccccc3[nH]2)CC1 do in these assays?
APP 5'UTR act: inactive; STAT3 act-1: 156; NF-kB neuron act: inactive; STAT1 inh: inactive; STAT3 inh: inactive; STAT1 act-1: inactive; STAT3 act-2: 147; NFkB act STAT3ct: inactive; STAT1 act-2: inactive

Results for Cn1c2ccccc2c2cc(C(=O)NNS(=O)(=O)c3ccc(F)cc3)sc21 ?
APP 5'UTR act: inactive; STAT3 act-1: 136; NF-kB neuron act: inactive; STAT1 inh: inactive; STAT3 inh: inactive; STAT1 act-1: inactive; STAT3 act-2: inactive; NFkB act STAT3ct: inactive; STAT1 act-2: inactive

What do the screens show for `Cc1ccc(NC(=O)CSCC(=O)O)cc1`?
APP 5'UTR act: inactive; STAT3 act-1: inactive; NF-kB neuron act: inactive; STAT1 inh: inactive; STAT3 inh: inactive; STAT1 act-1: inactive

How did Cc1c(Cl)c(C(=O)NNC(=S)Nc2ccc(F)cc2)nn1C do in these assays?
APP 5'UTR act: inactive; STAT3 act-1: inactive; NF-kB neuron act: inactive; STAT1 inh: inactive; STAT3 inh: inactive; STAT1 act-1: inactive

What do the screens show for `COc1cc2c(cc1OC)-c1cc(N3CCCc4ccccc43)nc(=O)n1CC2`?
APP 5'UTR act: inactive; STAT3 act-1: 149; NF-kB neuron act: inactive; STAT1 inh: inactive; STAT3 inh: inactive; STAT1 act-1: inactive; STAT3 act-2: 133; NFkB act STAT3ct: inactive; STAT1 act-2: inactive

What do the screens show for `COc1ccccc1N1CCN(C(=O)c2cc(-c3ccc(C)cc3)on2)CC1`?
APP 5'UTR act: inactive; STAT3 act-1: inactive; NF-kB neuron act: inactive; STAT1 inh: inactive; STAT3 inh: inactive; STAT1 act-1: inactive

Results for COc1ccc(NC(=O)C(c2ccccc2)c2ccccc2)cn1 ?
APP 5'UTR act: inactive; STAT3 act-1: inactive; NF-kB neuron act: inactive; STAT1 inh: inactive; STAT3 inh: inactive; STAT1 act-1: inactive

What do the screens show for `Cc1ccsc1/C=C/c1ccc2cccc(O)c2n1`?
APP 5'UTR act: 148; STAT3 act-1: 154; NF-kB neuron act: 5; STAT1 inh: inactive; STAT3 inh: inactive; STAT1 act-1: inactive; STAT3 act-2: 176; NFkB act STAT3ct: inactive; STAT1 act-2: inactive

How did COc1cc2ncnc(NCc3ccc(C)cc3)c2cc1OC do in these assays?
APP 5'UTR act: inactive; STAT3 act-1: inactive; NF-kB neuron act: inactive; STAT1 inh: inactive; STAT3 inh: inactive; STAT1 act-1: inactive

Results for CC(C)c1ccc(CN(C)CC(O)c2ccccc2)cc1 (centres undefined) ?
APP 5'UTR act: inactive; STAT3 act-1: inactive; NF-kB neuron act: inactive; STAT1 inh: inactive; STAT3 inh: inactive; STAT1 act-1: inactive

Compound activity (PubChem)
